These results are taken from ChEMBL document CHEMBL3124742, “Synthesis and biological evaluation of new carbohydrate-substituted indenoisoquinoline topoisomerase I inhibitors and improved syntheses of the experimental anticancer agents indotecan (LMP400) and indimitecan (LMP776)” (J Med Chem, 2014).

Calls of active or inactive are those of the source. The calls are words filed in the database; no cut-off is given here. Some results are limits rather than exact numbers.

Sequence of Tyrosyl-DNA phosphodiesterase 1 (Q9NUW8 whole entry): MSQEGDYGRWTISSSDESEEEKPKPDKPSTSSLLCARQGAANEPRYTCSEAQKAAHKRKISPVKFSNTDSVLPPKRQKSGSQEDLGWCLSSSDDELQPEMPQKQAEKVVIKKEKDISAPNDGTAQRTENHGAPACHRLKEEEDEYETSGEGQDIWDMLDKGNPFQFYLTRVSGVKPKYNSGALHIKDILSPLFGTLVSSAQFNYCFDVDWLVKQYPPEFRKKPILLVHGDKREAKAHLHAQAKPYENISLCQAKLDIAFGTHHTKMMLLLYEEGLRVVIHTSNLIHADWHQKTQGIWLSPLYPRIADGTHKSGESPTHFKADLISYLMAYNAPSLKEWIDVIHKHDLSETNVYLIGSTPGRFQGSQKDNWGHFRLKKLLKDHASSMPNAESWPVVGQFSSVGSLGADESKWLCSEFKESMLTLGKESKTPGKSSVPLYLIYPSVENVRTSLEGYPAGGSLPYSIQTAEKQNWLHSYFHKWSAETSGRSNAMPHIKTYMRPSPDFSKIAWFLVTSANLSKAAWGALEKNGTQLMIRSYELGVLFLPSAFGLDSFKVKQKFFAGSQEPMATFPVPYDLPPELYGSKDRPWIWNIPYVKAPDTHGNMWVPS

Test system in the first experiment: not listed separately
As to the kind of experiment: Growth inhibition of human SF539 cells. In kind it is functional. The conditions noted are these: SF-539. Put shortly:
(§1)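 NCI-60 five-dose testing, 10^-8 to 10^-4 M, given only to compounds with significant growth inhibition in the 10 μM one-dose screen. Five-dose assay may be repeated.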
Take `O=C1c2ccccc2-c2c1c1ccc([N+](=O)[O-])cc1c(=O)n2C[C@H](O)[C@@H](O)[C@H](O)CO`: growth was halved (GI50) at 214 nM.
Same read-out and setting: the same measure for `O=C1c2ccccc2-c2c1c1ccc([N+](=O)[O-])cc1c(=O)n2C[C@@H](O)[C@@H](O)[C@H](O)[C@H](O)CO`: 3390 nM; for `O=C1c2ccccc2-c2c1c1ccc([N+](=O)[O-])cc1c(=O)n2CC(O)CO` (racemic): 339 nM; for `O=C1c2ccccc2-c2c1c1ccc([N+](=O)[O-])cc1c(=O)n2C[C@H](O)[C@H](O)[C@H](O)CO`: 234 nM.

The subject of another experiment is MCF7. As to the kind of experiment: Growth inhibition of human MCF7 cells. In kind it is functional.
Details: not given
The method, boiled down: as §1
With `O=C1c2ccccc2-c2c1c1ccc([N+](=O)[O-])cc1c(=O)n2C[C@H](O)[C@@H](O)[C@H](O)CO`, the 50% growth inhibitory concentration (GI50) (commonly the concentration that inhibits growth by half) is 96 nM.
Still for that read-out and setting: the same measure for `O=C1c2ccccc2-c2c1c1ccc([N+](=O)[O-])cc1c(=O)n2C[C@@H](O)[C@@H](O)[C@H](O)[C@H](O)CO`: 724 nM; for `O=C1c2ccccc2-c2c1c1ccc([N+](=O)[O-])cc1c(=O)n2CC(O)CO` (racemic): 60 nM; for `O=C1c2ccccc2-c2c1c1ccc([N+](=O)[O-])cc1c(=O)n2C[C@H](O)[C@H](O)[C@H](O)CO`: 145 nM.

Another experiment relates to HOP-62. As to the kind of experiment: Growth inhibition of human HOP62 cells. In kind it is functional.
Details: not given
Put shortly:
as §1
As to `O=C1c2ccccc2-c2c1c1ccc([N+](=O)[O-])cc1c(=O)n2C[C@H](O)[C@@H](O)[C@H](O)CO`, the GI50 worked out at 363 nM.
For the compound `O=C1c2ccccc2-c2c1c1ccc([N+](=O)[O-])cc1c(=O)n2C[C@@H](O)[C@@H](O)[C@H](O)[C@H](O)CO`, the GI50 was > 100000 nM.
Regarding `O=C1c2ccccc2-c2c1c1ccc([N+](=O)[O-])cc1c(=O)n2CC(O)CO` (racemic), it took 324 nM to inhibit growth by half (GI50).
`O=C1c2ccccc2-c2c1c1ccc([N+](=O)[O-])cc1c(=O)n2C[C@H](O)[C@H](O)[C@H](O)CO` showed a GI50 of 407 nM.

The test system of another experiment is DU-145. As to the kind of experiment: Growth inhibition of human DU145 cells. In kind it is functional.
Details: not given
Put shortly:
as §1
On to `O=C1c2ccccc2-c2c1c1ccc([N+](=O)[O-])cc1c(=O)n2C[C@H](O)[C@@H](O)[C@H](O)CO`, for which the GI50 amounted to 457 nM.
Consider `O=C1c2ccccc2-c2c1c1ccc([N+](=O)[O-])cc1c(=O)n2C[C@@H](O)[C@@H](O)[C@H](O)[C@H](O)CO`, for which the GI50 was > 100000 nM.
Compound `O=C1c2ccccc2-c2c1c1ccc([N+](=O)[O-])cc1c(=O)n2CC(O)CO` (racemic) registered a GI50 of 363 nM. This lies in the sub-micromolar range.
Still for that read-out and setting: the same measure for `O=C1c2ccccc2-c2c1c1ccc([N+](=O)[O-])cc1c(=O)n2C[C@H](O)[C@H](O)[C@H](O)CO`: 550 nM.

For the next experiment, the system named is OVCAR-3. As to the kind of experiment: Growth inhibition of human OVCAR3 cells. The class given is functional.
Details: not given
The method, boiled down:
as §1
Compound `O=C1c2ccccc2-c2c1c1ccc([N+](=O)[O-])cc1c(=O)n2C[C@H](O)[C@@H](O)[C@H](O)CO` gave a GI50 of 407 nM.
On the same count and under the same terms, the value for `O=C1c2ccccc2-c2c1c1ccc([N+](=O)[O-])cc1c(=O)n2C[C@@H](O)[C@@H](O)[C@H](O)[C@H](O)CO` was 5250 nM; that for `O=C1c2ccccc2-c2c1c1ccc([N+](=O)[O-])cc1c(=O)n2CC(O)CO` (racemic) was 479 nM; that for `O=C1c2ccccc2-c2c1c1ccc([N+](=O)[O-])cc1c(=O)n2C[C@H](O)[C@H](O)[C@H](O)CO` was 525 nM.

Another experiment has as its target Tyrosyl-DNA phosphodiesterase 1 (Homo sapiens, UniProt Q9NUW8). As to the kind of experiment: Inhibition of recombinant TDP1 (unknown origin) using N14Y as substrate after 15 mins by PAGE analysis.
Details: not given
The method, boiled down: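 Substrate is a 5'-[32P]-labelled single-stranded oligonucleotide with a 3'-phosphotyrosine (N14Y). It is incubated with 5 pM recombinant TDP1 ± test compound for 15 min at room temperature. Read-out is a gel.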
As to `O=C1c2ccccc2-c2c1c1ccc([N+](=O)[O-])cc1c(=O)n2CC(O)CO` (racemic), the IC50 (usually the concentration that gives 50% inhibition) is > 111000 nM.
The same measure, in the same setting: the same measure for `O=C1c2ccccc2-c2c1c1ccc([N+](=O)[O-])cc1c(=O)n2C[C@H](O)[C@H](O)[C@H](O)CO`: > 111000 nM.

The target of a further experiment is T1, DNA topoisomerase 1 (Homo sapiens) (UniProt P11387).
T1 sequence (whole entry): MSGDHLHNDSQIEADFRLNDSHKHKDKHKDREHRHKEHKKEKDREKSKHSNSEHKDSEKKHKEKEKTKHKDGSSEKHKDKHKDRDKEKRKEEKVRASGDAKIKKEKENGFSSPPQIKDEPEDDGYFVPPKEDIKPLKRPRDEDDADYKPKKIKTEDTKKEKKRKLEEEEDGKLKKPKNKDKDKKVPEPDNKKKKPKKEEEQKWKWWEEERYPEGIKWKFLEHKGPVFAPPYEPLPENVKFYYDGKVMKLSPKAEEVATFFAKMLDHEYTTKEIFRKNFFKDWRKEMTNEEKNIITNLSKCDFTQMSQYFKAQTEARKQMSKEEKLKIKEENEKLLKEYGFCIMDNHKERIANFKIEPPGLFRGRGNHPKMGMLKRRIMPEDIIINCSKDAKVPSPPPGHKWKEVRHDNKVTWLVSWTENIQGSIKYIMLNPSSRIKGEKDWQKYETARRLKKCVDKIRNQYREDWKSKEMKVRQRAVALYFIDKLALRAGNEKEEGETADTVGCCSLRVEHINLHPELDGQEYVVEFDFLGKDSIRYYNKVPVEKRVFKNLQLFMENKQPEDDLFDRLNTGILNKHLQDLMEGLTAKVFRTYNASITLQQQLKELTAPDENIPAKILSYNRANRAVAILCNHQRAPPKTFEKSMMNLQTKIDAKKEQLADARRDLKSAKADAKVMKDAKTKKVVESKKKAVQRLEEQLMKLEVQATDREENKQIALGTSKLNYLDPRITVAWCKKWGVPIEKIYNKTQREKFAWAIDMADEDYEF
The experiment can be described thus: Inhibition of recombinant topoisomerase-1 (unknown origin) assessed as inhibition of 3'-[32P]-labeled DNA cleavage at 0.1 to 100 uM after 20 mins by PAGE analysis relative to control.
Details: not given
With `O=C1c2ccccc2-c2c1c1ccc([N+](=O)[O-])cc1c(=O)n2C[C@H](O)[C@@H](O)[C@H](O)CO`, the inhibition (commonly the percentage by which the read-out fell short of the control) is “Active”.
In the case of `O=C1c2ccccc2-c2c1c1ccc([N+](=O)[O-])cc1c(=O)n2C[C@@H](O)[C@@H](O)[C@H](O)[C@H](O)CO`, the inhibition result was “Active”.
On the same count and under the same terms, the same measure for `O=C1c2ccccc2-c2c1c1ccc([N+](=O)[O-])cc1c(=O)n2CC(O)CO` (racemic): 75%; for `O=C1c2ccccc2-c2c1c1ccc([N+](=O)[O-])cc1c(=O)n2C[C@H](O)[C@H](O)[C@H](O)CO`: “Active”.

A further experiment concerns UACC-62. The experiment can be described thus: Growth inhibition of human UACC62 cells. In kind it is functional.
Details: not given
The method, boiled down:
as §1
As for `O=C1c2ccccc2-c2c1c1ccc([N+](=O)[O-])cc1c(=O)n2C[C@@H](O)[C@@H](O)[C@H](O)[C@H](O)CO`, it took 3470 nM to inhibit growth by half (GI50). That is a single-digit micromolar value.

The next experiment concerns HCT-116. The experiment can be described thus: Growth inhibition of human HCT116 cells. In kind it is functional.
Details: not given
The method, boiled down:
as §1
In the case of `O=C1c2ccccc2-c2c1c1ccc([N+](=O)[O-])cc1c(=O)n2C[C@H](O)[C@@H](O)[C@H](O)CO`, it took 141 nM to inhibit growth by half (GI50). In other words, the sub-micromolar range.
Compound `O=C1c2ccccc2-c2c1c1ccc([N+](=O)[O-])cc1c(=O)n2CC(O)CO` (racemic) had a GI50 of 138 nM. This GI50 and that of the compound before are within 1.5-fold of each other.
`O=C1c2ccccc2-c2c1c1ccc([N+](=O)[O-])cc1c(=O)n2C[C@H](O)[C@H](O)[C@H](O)CO` gave a GI50 of 219 nM.

The test system of the next experiment is SN12C. The experiment can be described thus: Growth inhibition of human SN12C cells. The class given is functional.
Details: not given
Put shortly: as §1
As to `O=C1c2ccccc2-c2c1c1ccc([N+](=O)[O-])cc1c(=O)n2C[C@H](O)[C@@H](O)[C@H](O)CO`, halving of growth (GI50) required 295 nM.
The same measure, in the same setting: the value for `O=C1c2ccccc2-c2c1c1ccc([N+](=O)[O-])cc1c(=O)n2CC(O)CO` (racemic) was 355 nM; that for `O=C1c2ccccc2-c2c1c1ccc([N+](=O)[O-])cc1c(=O)n2C[C@H](O)[C@H](O)[C@H](O)CO` was 380 nM.

Test system in another experiment: not listed separately
The experiment can be described thus: Cytotoxicity against human NCI60 cells assessed as cell growth at 10 uM relative to vehicle-treated control. The class given is functional. The conditions noted are these: read-out: Activity. Put shortly: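 NCI-60 one-dose screen: roughly 60 human cancer cell lines exposed to 10^-5 M (10 μM) compound. Value is growth percent of treated cells relative to vehicle-treated control, averaged across the panel.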
`O=C1c2ccccc2-c2c1c1ccc([N+](=O)[O-])cc1c(=O)n2C[C@H](O)[C@@H](O)[C@H](O)CO`: the growth at 10 µM is -14.6%.
The same measure, in the same setting: the value for `O=C1c2ccccc2-c2c1c1ccc([N+](=O)[O-])cc1c(=O)n2C[C@@H](O)[C@@H](O)[C@H](O)[C@H](O)CO` was 73.2%.
For the compound `O=C1c2ccccc2-c2c1c1ccc([N+](=O)[O-])cc1c(=O)n2CC(O)CO` (racemic), the growth at 10 µM is -17.5%.
For the compound `O=C1c2ccccc2-c2c1c1ccc([N+](=O)[O-])cc1c(=O)n2C[C@H](O)[C@H](O)[C@H](O)CO`, the growth at 10 µM was -27.5%.
